Compounds with a hit are over-represented: about 3.7% of the library has one in this group of screens.
Kir21 inh – inhibitors of mouse Kir2.1 inward-rectifier potassium channel | P35561 | HEK293-Kir2.1, FluxOR thallium flux fluorescence; stronger effect = lower value | B-score at 10 µM | 310,000 tested, 0.85% active | AID 1672;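 active means fluorescence ratio B-score at or below minus 3 SD of library scores, with starting-brightness B-score within 2 SD, cut at about -4.2 in these data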;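 further: channel flux triggered by added potassium and thallium sulfate stimulus; B-score of peak minus minimum fluorescence over baseline after thallium stimulus; more negative B-score means stronger Kir2.1 block with less thallium influx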
Target sequence (P35561 whole entry, looked up): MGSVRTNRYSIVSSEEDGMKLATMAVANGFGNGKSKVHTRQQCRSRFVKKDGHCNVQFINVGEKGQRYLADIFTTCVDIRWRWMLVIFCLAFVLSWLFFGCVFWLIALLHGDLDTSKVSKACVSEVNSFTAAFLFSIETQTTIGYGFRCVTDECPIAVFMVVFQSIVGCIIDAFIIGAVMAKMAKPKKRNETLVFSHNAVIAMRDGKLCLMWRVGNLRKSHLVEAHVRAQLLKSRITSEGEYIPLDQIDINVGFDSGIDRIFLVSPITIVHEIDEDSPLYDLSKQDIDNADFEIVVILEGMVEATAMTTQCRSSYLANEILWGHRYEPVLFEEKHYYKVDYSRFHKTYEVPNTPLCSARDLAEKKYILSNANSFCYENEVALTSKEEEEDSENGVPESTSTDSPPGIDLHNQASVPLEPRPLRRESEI
KCNK3 inh – human KCNK3 channel inhibition, primary screen; AID 602410; CHO-KCNK3 thallium flux, FluxOR fluorescence; stronger effect = lower value; 340,000 tested, 0.84% active; B-score at 10 µM;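 active means B-score under library mean minus 4 SD, starting fluorescence ratio at most library mean plus 5 SD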;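 further: more negative B-score means stronger inhibition of thallium flux through KCNK3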
KCNK9 block – inhibitors of human KCNK9 two-pore domain potassium channel | Q9NPC2 | HEK293 KCNK9, FluxOR thallium flux fluorescence; stronger effect = lower value | B-score at 10 µM | 310,000 tested, 1.2% active | AID 488922;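 active means ratio B-score over 3 SD below the library mean, with starting fluorescence within 5 SD of its mean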;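 further: negative B-score means less thallium flux so channel inhibition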
KCNQ1 pot – human KCNQ1 channel potentiation or activation | CHO-K1 KCNQ1, thallium flux FluxOR fluorescence; stronger effect = higher value | B-score at 10 µM | 310,000 tested, 0.35% active;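 active means fluorescence ratio B-score, a plate-corrected score, at least three library SD, with initial intensity B-score within 5 SD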
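Medium – assay buffer, equal DMSO in all wells · Material – CHO-K1 cell line with stable KCNQ1 potassium channel expression · Signal – kinetic FluxOR thallium fluorescence, 10-s 1-Hz baseline, 110-s post-stimulus read · Compound – single concentration per compound, DMSO matched to controls · Schedule – 37 °C overnight plating, 90-min dark dye load, 20-min compound pretreatment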
KCNQ1 block – inhibitors of human KCNQ1 potassium channel. AID 2642. B-score at 10 µM. 310,000 tested, 1.3% active. CHO-K1 KCNQ1, FluxOR thallium flux fluorescence; stronger effect = higher value. P51787;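 active means compounds whose thallium flux B-score, printed positive for inhibition, exceeds three library SD while starting fluorescence stays within three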;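 further: channel opened by potassium depolarization with thallium stimulus after 20 min compound exposure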
hERG rescue – hERG (human) protection from proarrhythmic block; 310,000 tested, 0.51% active; activation (rescue from dofetilide block), less the hit threshold, % at 10 µM; CHO-hERG, FluxOR thallium flux, dofetilide IC70 present; AID 1511; Q12809;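 active means activation above the mean of controls blocked by dofetilide plus 5 SD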;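 further: thallium influx through hERG after potassium depolarization seen as dye fluorescence rise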
KCNK9 block conf – human KCNK9 inhibitor confirmation; shares compounds with KCNK9 block; HEK293 KCNK9 cells, FluxOR thallium flux fluorescence; inhibition, % at 10 µM; 4,900 tested, 43% active; AID 492992;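 active means thallium signal inhibited by more than 5 SD of the compound-free buffer control wells, on both duplicate plates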;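 further: 0% = assay buffer control wells without compound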
Kir21 sel – selectivity of KCNK9 modulators against mouse Kir2.1; AID 492993; shares compounds with KCNK9 block; Kir2.1 cells, FluxOR thallium flux fluorescence; inhibition, % at 10 µM; 4,900 tested, 4% active;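 active means thallium signal drop more than 5 SD beyond the mean of the no-compound control wells, seen in both duplicate plates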;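 further: signal is fluorescence rise after thallium addition divided by baseline fluorescence; plate controls were assay buffer only for no effect and full block by chlorpromazine control for full effect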
KCNK9 uninduced – second check of KCNK9 modulator effects in non-induced HEK293 cells. shares compounds with KCNK9 block. FluxOR thallium flux. inhibition, % at 10 µM. 4,900 tested, 40% active. AID 492997;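 active means thallium signal drop beyond 5 SD of the untreated control mean, on both duplicate plates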;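 further: plate controls were buffer only IC0 wells for no effect and SID17386958 at its maximal inhibitory level for full effect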
KCNK3 confirm – confirmation of human KCNK3 two-pore domain potassium channel inhibitors; shares compounds with KCNK3 inh; CHO-KCNK3 thallium flux, FluxOR fluorescence; 0% buffer, 100% carvedilol maximal block; ratio percent of control, % at 10 µM; 2,400 tested, 99% active;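 active means ratio percent of control, averaged over triplicates, above buffer control mean plus 5 SD, cut at about 64% in these data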;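 further: ratio is the fluorescence rise from min to max over baseline after thallium stimulus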
KCNK3 uninduced – KCNK3 inhibitor counter-screen hit in non-induced cells; 2,400 tested, 40% active; AID 651747; non-induced KCNK3 parental cells, FluxOR thallium flux; stronger effect = lower value; shares compounds with KCNK3 inh; thallium flux ratio (lower = more inhibition) at 10 µM;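 active means thallium flux ratio, averaged over three wells, more than 5 SD below the buffer control mean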;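 further: host cells are CHO cells without KCNK3 induction; ratio is peak minus trough fluorescence over baseline then normalized to buffer controls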
* = called active by the depositor; i = inactive; . = no result given.

SMILES	Kir21 inh	KCNK3 inh	KCNK9 block	KCNQ1 pot	KCNQ1 block	hERG rescue	KCNK9 block conf	Kir21 sel	KCNK9 uninduced	others
Cc1cc(C)c(C)c(S(=O)(=O)N2CCN(c3ccccn3)CC2)c1C	-0.38	i	i	i	i	-9	.	.	.
COc1cc(O)c(C(C)=O)c2c1C=CC(C)(C)O2	.	i	.	.	.	.	.	.	.
CCC(=Cc1ccccc1OC)c1ccncc1	.	i	.	.	.	.	.	.	.
Clc1ccc(OCCSc2ncccn2)c2ccccc12	-0.71	i	-8.4*	i	i	-16	i	i	50%*	KCNK3 confirm=106*;KCNK3 uninduced=i
O=C(O)CSc1nc(SCc2ccccc2Cl)nc2c1CCCC2	-0.62	i	i	i	i	-6	.	.	.
Cc1sc2nc(C3CC3)nc(SCC(=O)N3CCc4ccccc4C3)c2c1C	-0.72	i	i	i	i	-16	i	i	i
CCC(=O)N(CCC(c1ccco1)c1ccccc1OC)Cc1cccs1 (stereo unspecified)	-2.9	-8.9*	-12*	i	i	-20	56%*	i	34%*	KCNK3 confirm=130*;KCNK3 uninduced=0.13*
CCOC(=O)c1ccc(NC(=O)c2cccc3c2C(=O)N(CC2CCCO2)C3)cc1 (stereo unspecified)	-1.4	-9.3*	-8.6*	i	i	-20	64%*	i	i	KCNK3 confirm=131*;KCNK3 uninduced=0.13*
O=C(OCC(=O)N1CCCc2ccccc21)c1cnc(Cl)c(Cl)c1	-0.86	i	i	i	i	-19	i	i	i
c1ccc(-c2cc3c(N4CCN(c5ncccn5)CC4)ncnc3s2)cc1	0.66	i	i	i	i	-10	i	i	i
COc1ccccc1C1CCN(C(=O)c2cnn(-c3ccccc3)c2C)CC1	0.19	i	i	i	i	-12	i	i	i
O=C(/C=C/c1ccc(Cl)cc1Cl)c1nc2ccccc2[nH]1	0.85	i	i	i	i	-13	.	.	.
Cc1ccc(CSCC(=O)NCc2ccc(F)cc2)cc1	-0.3	i	i	i	i	-4	.	.	.
CC(C)(C)n1nnnc1C(c1cccs1)N(Cc1ccccc1)Cc1cccnc1 (stereo unspecified)	-0.17	i	-13*	i	i	-11	66%*	i	54%*	KCNK3 confirm=118*;KCNK3 uninduced=i
CN(Cc1cccc(Cl)c1Cl)C(=O)c1cccc(S(=O)(=O)N2CCN(Cc3ccccc3)CC2)c1	0.59	i	i	i	i	-10	i	i	i
COc1ccc(NC(=O)CC(C)n2ccnc2)cc1 (stereo unspecified)	0	i	i	i	i	-2	.	.	.
Cc1cc(C(=O)N2CCCC(CO)(Cc3ccc(F)cc3)C2)c(C)o1 (stereo unspecified)	-1.9	i	i	i	i	-7	.	.	.
N#Cc1ccc(-c2ccco2)nc1SCC(=O)c1ccc(Cl)cc1	-1.8	-13*	-8.3*	i	i	-17	44%*	i	38%*	KCNK3 confirm=146*;KCNK3 uninduced=0.14*
COc1cccc(-c2ccc(SCC(=O)c3ccccc3)nn2)c1	-0.43	i	i	i	i	-19	i	i	i
COc1ccc(-n2c(CCc3ccccc3)nnc2SCC(=O)c2ccccc2)cc1	0	i	i	i	i	-2	i	i	i
O=C(Nc1ccc(-c2nnc3n2CCCCC3)cc1)c1cc2ccccc2o1	0.54	i	i	i	i	-26	.	.	.
COc1ccccc1NC(=O)CSc1ccc(-c2cccs2)nn1	-0.16	i	i	i	i	-10	.	.	.
CCN(CC(=O)Nc1ccc2c(c1)OCCO2)C(=O)c1ccc(Cl)cc1Cl	1	i	i	i	i	-21	.	.	.
O=C(Nc1ccccc1)c1sc2cc(C(F)(F)F)cnc2c1-c1cccs1	0.56	-9*	-9*	i	i	-8	40%*	i	34%*	KCNK3 confirm=112*;KCNK3 uninduced=i
CC(=O)N(CCC(c1ccccc1)c1ccco1)Cc1cccs1 (stereo unspecified)	-8.8*	-10*	-12*	i	i	-15	56%*	i	30%*	KCNK3 confirm=94*;KCNK3 uninduced=i
SMILES	Kir21 inh	KCNK3 inh	KCNK9 block	KCNQ1 pot	KCNQ1 block	hERG rescue	KCNK9 block conf	Kir21 sel	KCNK9 uninduced	others
O=C(CSc1ncc(C(F)(F)F)cc1Cl)N1CCN(S(=O)(=O)c2ccc3ccccc3c2)CC1	1.3	i	i	i	i	-13	i	i	i
Cc1ccc(CNC(=O)Cn2c(=O)oc3ccccc32)o1	1	-12*	i	i	i	-4	.	.	.	KCNK3 confirm=77*;KCNK3 uninduced=i
COc1cc(/C=N/NC(=O)c2ccc(Cn3cc([N+](=O)[O-])cn3)o2)cc(Br)c1O	0.5	-11*	-16*	i	i	-22	57%*	i	35%*	KCNK3 confirm=99*;KCNK3 uninduced=i
O=C(O)c1ccc(Cl)c(S(=O)(=O)N(Cc2ccccc2)c2ccc(Cl)cc2)c1	2.4	i	i	i	i	-16	i	i	i
Cc1cc(C(=O)COC(=O)c2ccc3c(c2)OCO3)c(C)n1Cc1cccs1	0.91	i	i	i	i	-5	i	i	i
CSCc1cc(N(C)C)nc(SCc2ccc(Cl)c(Cl)c2)n1	-0.42	i	-10*	i	i	0	72%*	i	58%*	KCNK3 confirm=104*;KCNK3 uninduced=0.15*
CC(C)(C)OC(=O)NCCCCCc1nnc(SCc2ccccc2F)o1	-0.53	i	i	i	i	-7	i	i	i
CCCNC(=O)c1onc(CSc2ccc(Cl)cc2)c1C(=O)NCCC(C)C	0.18	i	i	i	i	-8	i	i	i

Screening results from PubChem.
